According to ChEMBL document CHEMBL1123041, “Synthesis of new bis(aminoethanethiol) (BAT) derivatives: possible ligands for 99mTc brain imaging agents” (J Med Chem, 1985):

What was measured:
Rattus norvegicus [1] = experiment: Biodistribution in Sprague-Dawley rat spleen 2 minutes after intravenous administration, [99mTc]/[125I]IAP ratio); format: ADME, organism-based; conditions: in vivo
Summary of the method: (§1)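 99mTc complex and [125I]iodoantipyrine were co-injected iv into rats. Rats were killed by cardiectomy at 2 or 15 min, and organs were excised, weighed and gamma-counted in two channels with spillover correction. The ratio is 99mTc percent dose divided by 125I percent dose in the same organ, averaged over three rats. Radiochemical purity of the complexes was >95% by reversed-phase HPLC.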

Rattus norvegicus [2] = experiment: Biodistribution in Sprague-Dawley rat stomach 2 minutes after intravenous administration, [99mTc]/[125I]IAP ratio); format: ADME, organism-based; conditions: in vivo; summary of the method: as §1
Rattus norvegicus [3] = experiment: Biodistribution in Sprague-Dawley rat muscle 2 minutes after intravenous administration, [99mTc]/[125I]IAP ratio); format: ADME, organism-based, Muscle tissue; conditions: in vivo; summary of the method: as §1
Rattus norvegicus [4] = experiment: Biodistribution in Sprague-Dawley rat thyroid 2 minutes after intravenous administration, [99mTc]/[125I]IAP ratio); format: ADME, organism-based, Thyroid gland; conditions: in vivo; summary of the method: as §1
Rattus norvegicus [5] = experiment: Biodistribution in Sprague-Dawley rat skin 15 minutes after intravenous administration, [99mTc]/[125I]IAP ratio); format: ADME, organism-based, Zone of skin; conditions: in vivo, 0.25 h; summary of the method: as §1
Rattus norvegicus [6] = experiment: Biodistribution in Sprague-Dawley rat kidneys(2) 2 minutes after intravenous administration, [99mTc]/[125I]IAP ratio); format: ADME, organism-based, Kidney; conditions: in vivo; summary of the method: as §1
Rattus norvegicus [7] = experiment: Biodistribution in Sprague-Dawley rats heart 15 minutes after intravenous administration, [99mTc]/[125I]IAP ratio); format: ADME, organism-based; conditions: in vivo, 0.25 h; summary of the method: as §1
Rattus norvegicus [8] = experiment: Biodistribution in Sprague-Dawley rat lungs(2) 2 minutes after intravenous administration, [99mTc]/[125I]IAP ratio); format: ADME, organism-based, Lung; conditions: in vivo; summary of the method: as §1
Rattus norvegicus [9] = experiment: Biodistribution in Sprague-Dawley rat small intestine 2 minutes after intravenous administration, [99mTc]/[125I]IAP ratio); format: ADME, organism-based; conditions: in vivo; summary of the method: as §1
Rattus norvegicus [10] = experiment: Biodistribution in Sprague-Dawley rat blood 2 minutes after intravenous administration, [99mTc]/[125I]IAP ratio); format: ADME, organism-based; conditions: in vivo; summary of the method: as §1
[11] = Partition coefficient was determined atpH 7.0.; format: ADME; conditions: octanol/water, pH 7
Summary of the method: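 99mTc-labelled BAT complex shaken with 3 g each of 1-octanol and 0.1 M phosphate buffer (pH 7.0), vortexed 3 min at room temperature, centrifuged 5 min. Two 0.5 g samples per layer counted in a well counter; PC = cpm/g octanol over cpm/g buffer. Octanol layer repartitioned until values were consistent; usually repeated three times.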

Rattus norvegicus [12] = experiment: Biodistribution in Sprague-Dawley rat heart 2 minutes after intravenous administration, [99mTc]/[125I]IAP ratio); format: ADME, organism-based; conditions: in vivo; summary of the method: as §1
Rattus norvegicus [13] = experiment: Biodistribution in Sprague-Dawley rat brain 2 minutes after intravenous administration, [99mTc]/[125I]IAP ratio); format: ADME, organism-based; conditions: in vivo; summary of the method: as §1
Rattus norvegicus [14] = experiment: Biodistribution in Sprague-Dawley rat skin 2 minutes after intravenous administration, [99mTc]/[125I]IAP ratio); format: ADME, organism-based, Zone of skin; conditions: in vivo; summary of the method: as §1
Homo sapiens = organism: Homo sapiens; experiment: The human serum protein binding activity was determined; format: functional
Summary of the method: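 Equilibrium dialysis: 0.4 mL pooled human serum against 0.4 mL 0.15 M phosphate buffer pH 7.4 containing 99mTc complex (~0.025 μCi), rotated 18 h at 37 °C. Both sides weighed and counted; percent free = buffer/serum radioactivity concentration ratio × 100. Membrane counted afterwards to check membrane binding.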

Rattus norvegicus [15] = experiment: Biodistribution in Sprague-Dawley rat brain 15 minutes after intravenous administration, [99mTc]/[125I]IAP ratio); format: ADME, organism-based; conditions: in vivo, 0.25 h; summary of the method: as §1
Rattus norvegicus [16] = experiment: Biodistribution in Sprague-Dawley rat thyroid 15 minutes after intravenous administration, [99mTc]/[125I]IAP ratio); format: ADME, organism-based, Thyroid gland; conditions: in vivo, 0.25 h; summary of the method: as §1
Rattus norvegicus [17] = experiment: Biodistribution in Sprague-Dawley rat liver 15 minutes after intravenous administration, [99mTc]/[125I]IAP ratio); format: ADME, organism-based; conditions: in vivo, 0.25 h; summary of the method: as §1
Rattus norvegicus [18] = experiment: Biodistribution in Sprague-Dawley rat muscle 15 minutes after intravenous administration, [99mTc]/[125I]IAP ratio); format: ADME, organism-based, Muscle tissue; conditions: in vivo, 0.25 h; summary of the method: as §1
Rattus norvegicus [19] = experiment: Biodistribution in Sprague-Dawley rat stomach 15 minutes after intravenous administration, [99mTc]/[125I]IAP ratio); format: ADME, organism-based; conditions: in vivo, 0.25 h; summary of the method: as §1
Rattus norvegicus [20] = experiment: Biodistribution in Sprague-Dawley rat blood 15 minutes after intravenous administration, [99mTc]/[125I]IAP ratio); format: ADME, organism-based; conditions: in vivo, 0.25 h; summary of the method: as §1
Rattus norvegicus [21] = experiment: Biodistribution in Sprague-Dawley rat liver 2 minutes after intravenous administration, [99mTc]/[125I]IAP ratio); format: ADME, organism-based; conditions: in vivo; summary of the method: as §1
Rattus norvegicus [22] = experiment: Biodistribution in Sprague-Dawley rat lungs(2) 15 minutes after intravenous administration, [99mTc]/[125I]IAP ratio); format: ADME, organism-based, Lung; conditions: in vivo, 0.25 h; summary of the method: as §1
Rattus norvegicus [23] = experiment: Biodistribution in Sprague-Dawley rat kidneys(2) 15 minutes after intravenous administration, [99mTc]/[125I]IAP ratio); format: ADME, organism-based, Kidney; conditions: in vivo, 0.25 h; summary of the method: as §1
Rattus norvegicus [24] = experiment: Biodistribution in Sprague-Dawley rat small intestine 15 minutes after intravenous administration, [99mTc]/[125I]IAP ratio); format: ADME, organism-based; conditions: in vivo, 0.25 h; summary of the method: as §1
Rattus norvegicus [25] = experiment: Biodistribution in Sprague-Dawley rat spleen 15 minutes after intravenous administration, [99mTc]/[125I]IAP ratio); format: ADME, organism-based; conditions: in vivo, 0.25 h; summary of the method: as §1

CC(C)(S)CNCC(CO)NCC(C)(C)S.Cl.Cl (stereo unspecified)
Dose (Rattus norvegicus [1]): 0.349%
Dose (Rattus norvegicus [2]): 1.12%
Dose (Rattus norvegicus [3]): 13.4%
Dose (Rattus norvegicus [4]): 0.088%
Dose (Rattus norvegicus [5]): 6.53%
Dose (Rattus norvegicus [6]): 2.21%
Dose (Rattus norvegicus [7]): 0.3%
Dose (Rattus norvegicus [8]): 2.27%
Dose (Rattus norvegicus [9]): 4.46%
Dose (Rattus norvegicus [10]): 18.1%
Partition coefficient [11]: 64.5
Dose (Rattus norvegicus [12]): 0.887%
Dose (Rattus norvegicus [13]): 0.24%
Dose (Rattus norvegicus [14]): 6.72%
Free (Homo sapiens): 42.5%
Dose (Rattus norvegicus [15]): 0.15%
Dose (Rattus norvegicus [16]): 0.053%
Dose (Rattus norvegicus [17]): 16.8%
Dose (Rattus norvegicus [18]): 14.9%
Dose (Rattus norvegicus [19]): 0.85%
Dose (Rattus norvegicus [20]): 9.14%
Dose (Rattus norvegicus [21]): 16.7%
Dose (Rattus norvegicus [22]): 1.31%
Dose (Rattus norvegicus [23]): 2.39%
Dose (Rattus norvegicus [24]): 19.5%
Dose (Rattus norvegicus [25]): 0.309%
